Where “and” joins values, the source holds several entries; their conditions need not be identical. Identical values can stand only once.
Test system: U2OS
Assay: Multiplex assay against U2OS
Format: toxicity, cell-based
Details: human
Method in brief: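 Tubulin, mitochondrial-mass and membrane-permeability phenotypes are per cents of healthy-nucleus cells. Cells were gated by CellPathfinder machine learning into Hoechst high-intensity objects or normal cells, normal cells into healthy, pyknosed or fragmented nuclei, and pyknosed cells into mitotic or apoptotic. Before that, live cells stained at seeding with Hoechst33342, BioTracker Green Microtubule Cytoskeleton Dye, MitoTracker Red and Annexin V Alexa Fluor 680 were imaged on a CQ1 microscope at 37°C and 5% CO2 after compound addition.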

[1] = 12 h, 1 µM, compound concentration 1 uM
[2] = 12 h, 10 µM, compound concentration 10 uM
[3] = 24 h, 1 µM, compound concentration 1 uM
[4] = 24 h, 10 µM, compound concentration 10 uM
[5] = 48 h, 1 µM, compound concentration 1 uM
[6] = 48 h, 10 µM, compound concentration 10 uM

CCn1c(-c2nonc2N)nc2c(C#CC(C)(C)O)ncc(OCC3CCCNC3)c21 (centres undefined)
Population Apoptotic (%) [1]: 30.23% and 52.17%
Population Fragmented Nuclei (%) [1]: 3.38% and 1.86%
Population Healthy Nuclei (%) [1]: 85.45% and 83.85%
Population Hoechst High Intensity Objects (%) [1]: 0%
Population Membrane Permeable-Phenotype (%) [1]: 1.22% and 1.48%
Population Mitochondria Different-Phenotype (%) [1]: 0% and 5.93%
Population Mitotic Cells (%) [1]: 69.77% and 47.83%
Population Normal (%) [1]: 100%
Population Pyknosed Nuclei (%) [1]: 11.17% and 14.29%
Population Tubulin-Different-Phenotype (%) [1]: 0.91% and 0.74%
Total Cell Count [1]: 385 and 161
Population Apoptotic (%) [2]: 37.04% and 27.91%
Population Fragmented Nuclei (%) [2]: 2.62% and 8.28%
Population Healthy Nuclei (%) [2]: 83.2% and 64.33%
Population Hoechst High Intensity Objects (%) [2]: 0%
Population Membrane Permeable-Phenotype (%) [2]: 0.95% and 4.95%
Population Mitotic Cells (%) [2]: 62.96% and 72.09%
Population Normal (%) [2]: 100%
Population Pyknosed Nuclei (%) [2]: 14.17% and 27.39%
Population Tubulin-Different-Phenotype (%) [2]: 2.52% and 4.95%
Total Cell Count [2]: 381 and 157
Population Apoptotic (%) [3]: 38.6% and 42.86%
Population Fragmented Nuclei (%) [3]: 2.16% and 1.54%
Population Healthy Nuclei (%) [3]: 86.64% and 84.1%
Population Hoechst High Intensity Objects (%) [3]: 0.2% and 0.51%
Population Membrane Permeable-Phenotype (%) [3]: 0.68% and 5.49%
Population Mitochondria Different-Phenotype (%) [3]: 0.23% and 1.83%
Population Mitotic Cells (%) [3]: 61.4% and 57.14%
Population Normal (%) [3]: 99.8% and 99.49%
Population Pyknosed Nuclei (%) [3]: 11.2% and 14.36%
Population Tubulin-Different-Phenotype (%) [3]: 1.36% and 0%
Total Cell Count [3]: 510 and 196
Population Apoptotic (%) [4]: 44.32% and 50%
Population Fragmented Nuclei (%) [4]: 2.7% and 7.78%
Population Healthy Nuclei (%) [4]: 77.53% and 56.67%
Population Hoechst High Intensity Objects (%) [4]: 0%
Population Membrane Permeable-Phenotype (%) [4]: 0.29% and 0.98%
Population Mitotic Cells (%) [4]: 55.68% and 50%
Population Normal (%) [4]: 100%
Population Pyknosed Nuclei (%) [4]: 19.78% and 35.56%
Population Tubulin-Different-Phenotype (%) [4]: 3.48% and 3.92%
Total Cell Count [4]: 445 and 180
Population Apoptotic (%) [5]: 50% and 45.16%
Population Fragmented Nuclei (%) [5]: 2.09% and 2.15%
Population Healthy Nuclei (%) [5]: 90.19% and 88.34%
Population Hoechst High Intensity Objects (%) [5]: 0%
Population Membrane Permeable-Phenotype (%) [5]: 1.22% and 1.39%
Population Mitochondria Different-Phenotype (%) [5]: 0% and 4.51%
Population Mitotic Cells (%) [5]: 50% and 54.84%
Population Normal (%) [5]: 100%
Population Pyknosed Nuclei (%) [5]: 7.72% and 9.51%
Population Tubulin-Different-Phenotype (%) [5]: 0.49% and 1.04%
Total Cell Count [5]: 907 and 326
Population Apoptotic (%) [6]: 65.03% and 83.08%
Population Fragmented Nuclei (%) [6]: 6.86% and 8.16%
Population Healthy Nuclei (%) [6]: 71.34% and 58.67%
Population Hoechst High Intensity Objects (%) [6]: 0%
Population Membrane Permeable-Phenotype (%) [6]: 1.71% and 7.83%
Population Mitochondria Different-Phenotype (%) [6]: 0.64% and 7.83%
Population Mitotic Cells (%) [6]: 34.97% and 16.92%
Population Normal (%) [6]: 100%
Population Pyknosed Nuclei (%) [6]: 21.8% and 33.16%
Population Tubulin-Different-Phenotype (%) [6]: 2.56% and 7.83%

COc1cc(NC(=O)CCN2CCC(OC(=O)Nc3ccccc3-c3ccccc3)CC2)c(Cl)cc1CNC[C@H](O)c1ccc(O)c2[nH]c(=O)ccc12 [BATEFENTEROL]
Population Apoptotic (%) [1]: 68% and 85%
Population Fragmented Nuclei (%) [1]: 29% and 14%
Population Healthy Nuclei (%) [1]: 49% and 78%
Population Hoechst High Intensity Objects (%) [1]: 4% and 1%
Population Membrane Permeable-Phenotype (%) [1]: 5% and 9%
Population Mitochondria Different-Phenotype (%) [1]: 5% and 6%
Population Mitotic Cells (%) [1]: 31% and 14%
Population Normal (%) [1]: 95% and 98%
Population Pyknosed Nuclei (%) [1]: 21% and 7%
Population Tubulin-Different-Phenotype (%) [1]: 4% and 7%
Total Cell Count [1]: 159 and 98
Population Apoptotic (%) [2]: 72% and 88%
Population Fragmented Nuclei (%) [2]: 37% and 18%
Population Healthy Nuclei (%) [2]: 44% and 59%
Population Hoechst High Intensity Objects (%) [2]: 6% and 7%
Population Membrane Permeable-Phenotype (%) [2]: 60% and 57%
Population Mitochondria Different-Phenotype (%) [2]: 67% and 95%
Population Mitotic Cells (%) [2]: 27% and 11%
Population Normal (%) [2]: 93% and 92%
Population Pyknosed Nuclei (%) [2]: 18% and 22%
Population Tubulin-Different-Phenotype (%) [2]: 75% and 97%
Total Cell Count [2]: 196 and 82
Population Apoptotic (%) [3]: 74% and 100%
Population Fragmented Nuclei (%) [3]: 27% and 12%
Population Healthy Nuclei (%) [3]: 55% and 75%
Population Hoechst High Intensity Objects (%) [3]: 2% and 1%
Population Membrane Permeable-Phenotype (%) [3]: 9% and 5%
Population Mitochondria Different-Phenotype (%) [3]: 9% and 6%
Population Mitotic Cells (%) [3]: 25% and 0%
Population Normal (%) [3]: 97% and 98%
Population Pyknosed Nuclei (%) [3]: 17% and 11%
Population Tubulin-Different-Phenotype (%) [3]: 5% and 2%
Total Cell Count [3]: 182 and 103
Population Apoptotic (%) [4]: 79% and 73%
Population Fragmented Nuclei (%) [4]: 38% and 29%
Population Healthy Nuclei (%) [4]: 38% and 42%
Population Hoechst High Intensity Objects (%) [4]: 4% and 9%
Population Membrane Permeable-Phenotype (%) [4]: 32% and 52%
Population Mitochondria Different-Phenotype (%) [4]: 59% and 91%
Population Mitotic Cells (%) [4]: 20% and 26%
Population Normal (%) [4]: 95% and 90%
Population Pyknosed Nuclei (%) [4]: 22% and 27%
Population Tubulin-Different-Phenotype (%) [4]: 44% and 91%
Total Cell Count [4]: 199 and 93
Population Apoptotic (%) [5]: 82% and 85%
Population Fragmented Nuclei (%) [5]: 26% and 17%
Population Healthy Nuclei (%) [5]: 54% and 64%
Population Hoechst High Intensity Objects (%) [5]: 3% and 4%
Population Membrane Permeable-Phenotype (%) [5]: 3%
Population Mitochondria Different-Phenotype (%) [5]: 5% and 1%
Population Mitotic Cells (%) [5]: 17% and 14%
Population Normal (%) [5]: 96% and 95%
Population Pyknosed Nuclei (%) [5]: 19% and 17%
Population Tubulin-Different-Phenotype (%) [5]: 3% and 1%
Total Cell Count [5]: 242 and 123
Population Apoptotic (%) [6]: 92% and 94%
Population Fragmented Nuclei (%) [6]: 41% and 29%
Population Healthy Nuclei (%) [6]: 39% and 32%
Population Hoechst High Intensity Objects (%) [6]: 6% and 10%
Population Membrane Permeable-Phenotype (%) [6]: 31% and 38%
Population Mitochondria Different-Phenotype (%) [6]: 43% and 70%
Population Mitotic Cells (%) [6]: 7% and 5%
Population Normal (%) [6]: 93% and 89%
Population Pyknosed Nuclei (%) [6]: 18% and 37%
Population Tubulin-Different-Phenotype (%) [6]: 23% and 48%
Total Cell Count [6]: 221 and 105

CC(C)(C)c1cc(NC(=O)Nc2ccc(-c3cn4c(n3)sc3cc(OCCN5CCOCC5)ccc34)cc2)no1 [QUIZARTINIB]
Population Apoptotic (%) [1]: 48% and 78%
Population Fragmented Nuclei (%) [1]: 24% and 17%
Population Healthy Nuclei (%) [1]: 61% and 70%
Population Hoechst High Intensity Objects (%) [1]: 6% and 1%
Population Membrane Permeable-Phenotype (%) [1]: 13% and 6%
Population Mitochondria Different-Phenotype (%) [1]: 4% and 6%
Population Mitotic Cells (%) [1]: 51% and 21%
Population Normal (%) [1]: 93% and 98%
Population Pyknosed Nuclei (%) [1]: 14% and 11%
Population Tubulin-Different-Phenotype (%) [1]: 8% and 4%
Total Cell Count [1]: 213 and 119
Population Apoptotic (%) [2]: 58% and 23%
Population Fragmented Nuclei (%) [2]: 30% and 11%
Population Healthy Nuclei (%) [2]: 47% and 65%
Population Hoechst High Intensity Objects (%) [2]: 13% and 6%
Population Membrane Permeable-Phenotype (%) [2]: 85% and 62%
Population Mitochondria Different-Phenotype (%) [2]: 26% and 33%
Population Mitotic Cells (%) [2]: 41% and 76%
Population Normal (%) [2]: 86% and 94%
Population Pyknosed Nuclei (%) [2]: 21% and 22%
Population Tubulin-Different-Phenotype (%) [2]: 76% and 54%
Total Cell Count [2]: 197 and 100
Population Apoptotic (%) [3]: 57% and 62%
Population Fragmented Nuclei (%) [3]: 25% and 15%
Population Healthy Nuclei (%) [3]: 56% and 72%
Population Hoechst High Intensity Objects (%) [3]: 2% and 0%
Population Membrane Permeable-Phenotype (%) [3]: 15% and 9%
Population Mitochondria Different-Phenotype (%) [3]: 8% and 4%
Population Mitotic Cells (%) [3]: 42% and 37%
Population Normal (%) [3]: 97% and 99%
Population Pyknosed Nuclei (%) [3]: 17% and 12%
Population Tubulin-Different-Phenotype (%) [3]: 7% and 5%
Total Cell Count [3]: 234 and 134
Population Apoptotic (%) [4]: 63% and 51%
Population Healthy Nuclei (%) [4]: 34% and 58%
Population Hoechst High Intensity Objects (%) [4]: 11% and 2%
Population Membrane Permeable-Phenotype (%) [4]: 55% and 40%
Population Mitochondria Different-Phenotype (%) [4]: 38% and 32%
Population Mitotic Cells (%) [4]: 36% and 48%
Population Normal (%) [4]: 88% and 97%
Population Pyknosed Nuclei (%) [4]: 30%
Population Tubulin-Different-Phenotype (%) [4]: 45% and 30%
Total Cell Count [4]: 195 and 96
Population Apoptotic (%) [5]: 60% and 73%
Population Fragmented Nuclei (%) [5]: 21% and 16%
Population Healthy Nuclei (%) [5]: 61% and 72%
Population Hoechst High Intensity Objects (%) [5]: 3% and 2%
Population Membrane Permeable-Phenotype (%) [5]: 7% and 9%
Population Mitochondria Different-Phenotype (%) [5]: 2% and 7%
Population Mitotic Cells (%) [5]: 39% and 26%
Population Normal (%) [5]: 96% and 97%
Population Pyknosed Nuclei (%) [5]: 16% and 10%
Population Tubulin-Different-Phenotype (%) [5]: 3% and 6%
Total Cell Count [5]: 297 and 180
Population Apoptotic (%) [6]: 72% and 56%
Population Fragmented Nuclei (%) [6]: 33% and 19%
Population Healthy Nuclei (%) [6]: 25% and 48%
Population Hoechst High Intensity Objects (%) [6]: 9% and 5%
Population Membrane Permeable-Phenotype (%) [6]: 41% and 35%
Population Mitochondria Different-Phenotype (%) [6]: 33%
Population Mitotic Cells (%) [6]: 27% and 43%
Population Normal (%) [6]: 90% and 94%
Population Pyknosed Nuclei (%) [6]: 40% and 32%
Population Tubulin-Different-Phenotype (%) [6]: 33% and 28%
Total Cell Count [6]: 219 and 98

— ChEMBL document CHEMBL5724801, “EUbOPEN Chemogenomics Library - Multiplex” (2024)
